Molecules are shown by their SMILES.

Test system in the first experiment: not listed separately
In words: Cytotoxicity in human AZ-521 cells assessed as cell viability after 48 hrs by MTT assay. The format is functional, cell-based. The conditions noted are these: AZ-521, 48 h. Background: Formazan colour is commonly taken as a measure of viable cells.
Turning to `C=C(CC[C@@H](C(=O)OC)[C@H]1[C@H](O)C[C@@]2(C)C3=C(CC[C@]12C)[C@@](C)(CCC(=O)OC)[C@H](C(=C)C)CC3)C(C)C` [DIMETHYL PORICOATE H], the IC50 (usually the concentration that gives 50% inhibition) is 14.6 µM.
Turning to `C=C(CC[C@@H](C(=O)OC)[C@H]1CC[C@@]2(C)C3=CC[C@@H](C(=C)C)[C@](C)(CCC(=O)OC)C3=CC[C@]12C)C(C)C` [DIMETHYL PORICOATE C], the IC50 stood at 19.8 µM.
Still for that read-out and setting: in the case of `C=C(CC[C@@H](C(=O)O)[C@H]1[C@H](O)C[C@@]2(C)C3=CC[C@@H](C(=C)C)[C@](C)(CCC(=O)O)C3=CC[C@]12C)C(C)C` [PORICOIC ACID A] it was over 100 µM; in that of `C=C(CC[C@@H](C(=O)OC)[C@H]1[C@H](O)C[C@@]2(C)C3=CC[C@@H](C(=C)C)[C@](C)(CCC(=O)OC)C3=CC[C@]12C)C(C)C` [DIMETHYL PORICOATE A], 32.1 µM.
As to `C=C(CC[C@@H](C(=O)O)[C@H]1[C@H](O)C[C@@]2(C)C3=CC[C@H]4C(C)(C)[C@H](O)CC[C@]4(C)C3=CC[C@]12C)C(C)(C)O`, the IC50 amounted to 51.5 µM.

The subject of another experiment is DU-145. Put plainly: Cytotoxicity in human DU145 cells assessed as cell viability after 48 hrs by MTT assay. It counts as functional, cell-based. To be noted: DU-145, 48 h. In short, it runs like this:
(§1)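 Growth conditions: RPMI 1640 for HL60, CRL1579, NIH:OVCAR-3, SK-BR-3, DU145 and PANC-1; D-MEM for A549; MEM for WI-38; all with 10% FBS and antibiotics, 37 °C, 5% CO2. Seeded at 3 × 10^3 cells/well (OVCAR-3 1 × 10^4), then treated 48 h with 10^-4 to 10^-6 M. MTT for 3 h, formazan dissolved in 0.04 M HCl/2-propanol, A570/630. IC50 (50% growth inhibition) from triplicates.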
For the molecule `C=C(CC[C@@H](C(=O)OC)[C@H]1[C@H](O)C[C@@]2(C)C3=C(CC[C@]12C)[C@@](C)(CCC(=O)OC)[C@H](C(=C)C)CC3)C(C)C` [DIMETHYL PORICOATE H], the IC50 was 28.9 µM.
Consider `C=C(CC[C@@H](C(=O)OC)[C@H]1CC[C@@]2(C)C3=CC[C@@H](C(=C)C)[C@](C)(CCC(=O)OC)C3=CC[C@]12C)C(C)C` [DIMETHYL PORICOATE C], for which the IC50 was over 100 µM.
As to `C=C(CC[C@@H](C(=O)O)[C@H]1[C@H](O)C[C@@]2(C)C3=CC[C@@H](C(=C)C)[C@](C)(CCC(=O)O)C3=CC[C@]12C)C(C)C` [PORICOIC ACID A], the IC50 is over 100 µM.
For the molecule `C=C(CC[C@@H](C(=O)OC)[C@H]1[C@H](O)C[C@@]2(C)C3=CC[C@@H](C(=C)C)[C@](C)(CCC(=O)OC)C3=CC[C@]12C)C(C)C` [DIMETHYL PORICOATE A], the IC50 was over 100 µM.
Consider `C=C(CC[C@@H](C(=O)O)[C@H]1[C@H](O)C[C@@]2(C)C3=CC[C@H]4C(C)(C)[C@H](O)CC[C@]4(C)C3=CC[C@]12C)C(C)(C)O`, for which the IC50 was over 100 µM.

A further experiment deals with PANC-1. Put plainly: Cytotoxicity in human PANC1 cells assessed as cell viability after 48 hrs by MTT assay. The format is functional, cell-based. To be noted: PANC-1, 48 h. In short, it runs like this: as §1
Consider `C=C(CC[C@@H](C(=O)OC)[C@H]1[C@H](O)C[C@@]2(C)C3=C(CC[C@]12C)[C@@](C)(CCC(=O)OC)[C@H](C(=C)C)CC3)C(C)C` [DIMETHYL PORICOATE H], for which the IC50 was 44.9 µM.
On to `C=C(CC[C@@H](C(=O)OC)[C@H]1CC[C@@]2(C)C3=CC[C@@H](C(=C)C)[C@](C)(CCC(=O)OC)C3=CC[C@]12C)C(C)C` [DIMETHYL PORICOATE C], for which the half-inhibitory concentration (IC50) was over 100 µM.
As to `C=C(CC[C@@H](C(=O)O)[C@H]1[C@H](O)C[C@@]2(C)C3=CC[C@@H](C(=C)C)[C@](C)(CCC(=O)O)C3=CC[C@]12C)C(C)C` [PORICOIC ACID A], the 50% inhibitory concentration (IC50) was over 100 µM.
In the case of `C=C(CC[C@@H](C(=O)OC)[C@H]1[C@H](O)C[C@@]2(C)C3=CC[C@@H](C(=C)C)[C@](C)(CCC(=O)OC)C3=CC[C@]12C)C(C)C` [DIMETHYL PORICOATE A], the IC50 was over 100 µM.
As for `C=C(CC[C@@H](C(=O)O)[C@H]1[C@H](O)C[C@@]2(C)C3=CC[C@H]4C(C)(C)[C@H](O)CC[C@]4(C)C3=CC[C@]12C)C(C)(C)O`, the IC50 was found to be 67.4 µM.

A further experiment deals with HL-60. Put plainly: Cytotoxicity in human HL60 cells assessed as cell viability after 48 hrs by MTT assay. The conditions noted are these: HL-60, 48 h. It counts as functional, cell-based. In short, it runs like this: as §1
Take `C=C(CC[C@@H](C(=O)OC)[C@H]1[C@H](O)C[C@@]2(C)C3=C(CC[C@]12C)[C@@](C)(CCC(=O)OC)[C@H](C(=C)C)CC3)C(C)C` [DIMETHYL PORICOATE H]: the IC50 was found to be 3.6 µM.
Consider `C=C(CC[C@@H](C(=O)OC)[C@H]1CC[C@@]2(C)C3=CC[C@@H](C(=C)C)[C@](C)(CCC(=O)OC)C3=CC[C@]12C)C(C)C` [DIMETHYL PORICOATE C], for which the IC50 came out at 2.4 µM.
Take `C=C(CC[C@@H](C(=O)OC)[C@H]1[C@H](O)C[C@@]2(C)C3=CC[C@@H](C(=C)C)[C@](C)(CCC(=O)OC)C3=CC[C@]12C)C(C)C` [DIMETHYL PORICOATE A]: the 50% inhibitory concentration (IC50) was 18.2 µM.

A further experiment concerns A549. Put plainly: Cytotoxicity in human A549 cells assessed as cell viability after 48 hrs by MTT assay. The format is functional, cell-based. To be noted: A549, 48 h. In short, it runs like this: as §1
Take `C=C(CC[C@@H](C(=O)OC)[C@H]1[C@H](O)C[C@@]2(C)C3=C(CC[C@]12C)[C@@](C)(CCC(=O)OC)[C@H](C(=C)C)CC3)C(C)C` [DIMETHYL PORICOATE H]: the concentration for half-maximal inhibition (IC50) amounted to 13.5 µM.
As for `C=C(CC[C@@H](C(=O)OC)[C@H]1CC[C@@]2(C)C3=CC[C@@H](C(=C)C)[C@](C)(CCC(=O)OC)C3=CC[C@]12C)C(C)C` [DIMETHYL PORICOATE C], the IC50 was found to be 83.8 µM.
Regarding `C=C(CC[C@@H](C(=O)O)[C@H]1[C@H](O)C[C@@]2(C)C3=CC[C@@H](C(=C)C)[C@](C)(CCC(=O)O)C3=CC[C@]12C)C(C)C` [PORICOIC ACID A], the IC50 is over 100 µM.
Regarding `C=C(CC[C@@H](C(=O)OC)[C@H]1[C@H](O)C[C@@]2(C)C3=CC[C@@H](C(=C)C)[C@](C)(CCC(=O)OC)C3=CC[C@]12C)C(C)C` [DIMETHYL PORICOATE A], the IC50 is 79.6 µM.
Turning to `C=C(CC[C@@H](C(=O)O)[C@H]1[C@H](O)C[C@@]2(C)C3=CC[C@H]4C(C)(C)[C@H](O)CC[C@]4(C)C3=CC[C@]12C)C(C)(C)O`, the IC50 is 4 µM.

The next experiment has as its system OVCAR-3. Put plainly: Cytotoxicity in human OVCAR3 cells assessed as cell viability after 48 hrs by MTT assay. The format is functional, cell-based. The conditions noted are these: OVCAR-3, 48 h. In short, it runs like this:
as §1
In the case of `C=C(CC[C@@H](C(=O)OC)[C@H]1[C@H](O)C[C@@]2(C)C3=C(CC[C@]12C)[C@@](C)(CCC(=O)OC)[C@H](C(=C)C)CC3)C(C)C` [DIMETHYL PORICOATE H], the half-maximal inhibitory concentration (IC50) was 49.5 µM.
As to `C=C(CC[C@@H](C(=O)OC)[C@H]1CC[C@@]2(C)C3=CC[C@@H](C(=C)C)[C@](C)(CCC(=O)OC)C3=CC[C@]12C)C(C)C` [DIMETHYL PORICOATE C], the IC50 amounted to 23.6 µM.
Turning to `C=C(CC[C@@H](C(=O)O)[C@H]1[C@H](O)C[C@@]2(C)C3=CC[C@@H](C(=C)C)[C@](C)(CCC(=O)O)C3=CC[C@]12C)C(C)C` [PORICOIC ACID A], the IC50 is over 100 µM.
For the molecule `C=C(CC[C@@H](C(=O)OC)[C@H]1[C@H](O)C[C@@]2(C)C3=CC[C@@H](C(=C)C)[C@](C)(CCC(=O)OC)C3=CC[C@]12C)C(C)C` [DIMETHYL PORICOATE A], the concentration for half-maximal inhibition (IC50) stood at 91.8 µM.
The same measure, in the same setting: in the case of `C=C(CC[C@@H](C(=O)O)[C@H]1[C@H](O)C[C@@]2(C)C3=CC[C@H]4C(C)(C)[C@H](O)CC[C@]4(C)C3=CC[C@]12C)C(C)(C)O` it was 9.5 µM.

Test system in another experiment: not listed separately
In words: Cytotoxicity in human CRL1579 cells assessed as cell viability after 48 hrs by MTT assay. The format is functional, cell-based.
Conditions: not given
The essentials:
as §1
Regarding `C=C(CC[C@@H](C(=O)OC)[C@H]1[C@H](O)C[C@@]2(C)C3=C(CC[C@]12C)[C@@](C)(CCC(=O)OC)[C@H](C(=C)C)CC3)C(C)C` [DIMETHYL PORICOATE H], the IC50 was found to be 97.6 µM.
On to `C=C(CC[C@@H](C(=O)OC)[C@H]1CC[C@@]2(C)C3=CC[C@@H](C(=C)C)[C@](C)(CCC(=O)OC)C3=CC[C@]12C)C(C)C` [DIMETHYL PORICOATE C], for which the concentration for half-maximal inhibition (IC50) amounted to 27.8 µM.
For `C=C(CC[C@@H](C(=O)OC)[C@H]1[C@H](O)C[C@@]2(C)C3=CC[C@@H](C(=C)C)[C@](C)(CCC(=O)OC)C3=CC[C@]12C)C(C)C` [DIMETHYL PORICOATE A], the IC50 was over 100 µM.

The next experiment relates to SK-BR-3. In words: Cytotoxicity in human SK-BR-3 cells assessed as cell viability after 48 hrs by MTT assay. The format is functional, cell-based. To be noted: SK-BR-3, 48 h. In short, it runs like this: as §1
For `C=C(CC[C@@H](C(=O)OC)[C@H]1[C@H](O)C[C@@]2(C)C3=C(CC[C@]12C)[C@@](C)(CCC(=O)OC)[C@H](C(=C)C)CC3)C(C)C` [DIMETHYL PORICOATE H], the IC50 turned out to be 15.9 µM.
For `C=C(CC[C@@H](C(=O)OC)[C@H]1CC[C@@]2(C)C3=CC[C@@H](C(=C)C)[C@](C)(CCC(=O)OC)C3=CC[C@]12C)C(C)C` [DIMETHYL PORICOATE C], the IC50 was determined as 23.9 µM.
For `C=C(CC[C@@H](C(=O)O)[C@H]1[C@H](O)C[C@@]2(C)C3=CC[C@@H](C(=C)C)[C@](C)(CCC(=O)O)C3=CC[C@]12C)C(C)C` [PORICOIC ACID A], the IC50 is over 100 µM.
Consider `C=C(CC[C@@H](C(=O)OC)[C@H]1[C@H](O)C[C@@]2(C)C3=CC[C@@H](C(=C)C)[C@](C)(CCC(=O)OC)C3=CC[C@]12C)C(C)C` [DIMETHYL PORICOATE A], for which the 50% inhibitory concentration (IC50) worked out at 32.2 µM.
For the molecule `C=C(CC[C@@H](C(=O)O)[C@H]1[C@H](O)C[C@@]2(C)C3=CC[C@H]4C(C)(C)[C@H](O)CC[C@]4(C)C3=CC[C@]12C)C(C)(C)O`, the IC50 was found to be 62.3 µM.

The record behind these values is ChEMBL document CHEMBL1765085, “Cytotoxic and apoptosis-inducing activities of triterpene acids from Poria cocos” (J Nat Prod, 2011).
